The results in this text go back to publication PMC2782447 (Apoptosis : an international journal on programmed cell …, 2008).

The target of experiment [1] is T1, caspase-7 (Homo sapiens, UniProt P55210).
T1 sequence (P55210 24-198 limits assumed): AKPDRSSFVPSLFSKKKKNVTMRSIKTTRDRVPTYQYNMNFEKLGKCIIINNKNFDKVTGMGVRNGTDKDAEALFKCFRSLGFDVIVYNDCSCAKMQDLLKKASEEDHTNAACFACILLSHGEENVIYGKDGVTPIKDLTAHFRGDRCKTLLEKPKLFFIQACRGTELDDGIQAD
T1 sequence (P55210 207-303 limits assumed): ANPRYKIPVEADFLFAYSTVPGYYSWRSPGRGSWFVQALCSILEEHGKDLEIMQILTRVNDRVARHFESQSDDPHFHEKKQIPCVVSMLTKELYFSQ
Briefly: Crystal structure of caspase-7/LDESD. It is filed as binding. The following applies: crystal structure caspase-7/LDESD, 2.45 Å, PDB 3EDR.

Experiment [2] concerns the target T2, caspase-3 (Homo sapiens, UniProt P42574).
T2 sequence (P42574 29-175 limits assumed): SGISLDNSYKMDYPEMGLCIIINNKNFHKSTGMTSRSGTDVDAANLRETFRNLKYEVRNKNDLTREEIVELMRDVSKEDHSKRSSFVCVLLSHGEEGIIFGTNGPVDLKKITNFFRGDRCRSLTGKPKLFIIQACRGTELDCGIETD
T2 sequence (P42574 176-277 limits assumed): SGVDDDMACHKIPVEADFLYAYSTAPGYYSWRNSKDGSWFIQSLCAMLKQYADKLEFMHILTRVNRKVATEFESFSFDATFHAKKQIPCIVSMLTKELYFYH
The experiment in a line: Crystal structure of caspase-3/LDESD. The note with it: crystal structure caspase-3/LDESD, 1.61 Å, PDB 3EDQ. It is filed as binding.

The target of experiment [3] is T1, caspase-7. Briefly: Colorimetric substrate hydrolysis by caspase-7. It is filed as biochemical. The note with it: relative to DEVD = 100%; caspase-7, pH 7.5.
The target of experiment [4] is T2, caspase-3. The experiment in a line: Colorimetric substrate hydrolysis by caspase-3. It is filed as biochemical. The following applies: for Relative kcat/Km (relative activity): relative to DEVD = 100%, caspase-3, pH 7.5.
The target of another experiment is T3, caspase-6 (Homo sapiens, UniProt P55212).
T3 sequence (P55212 25-179 limits assumed): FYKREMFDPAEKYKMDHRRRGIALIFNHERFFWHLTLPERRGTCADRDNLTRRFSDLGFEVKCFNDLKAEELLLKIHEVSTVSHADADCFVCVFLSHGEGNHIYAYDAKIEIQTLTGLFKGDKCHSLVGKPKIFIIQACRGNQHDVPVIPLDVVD
T3 sequence (P55212 194-293 limits assumed): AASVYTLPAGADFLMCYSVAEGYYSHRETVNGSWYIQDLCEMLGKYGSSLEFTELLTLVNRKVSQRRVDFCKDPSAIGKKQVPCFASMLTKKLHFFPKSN
Briefly: Colorimetric substrate hydrolysis by caspase-6. The note with it: for kcat/Km: 50 mM HEPES, pH 7.25, 100 mM NaCl, 10% sucrose, 0.1% CHAPS, 405 nm, triplicate; for Relative kcat/Km (relative activity): relative to DEVD = 100%. It is filed as biochemical. Put shortly: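 It was purified by Ni-NTA and S-100 gel filtration and self-processed into active subunits. Assays used 50 mM HEPES pH 7.25, 100 mM NaCl, 10% sucrose, 0.1% CHAPS, with pNA substrates at varied concentrations, A405, in triplicate.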

A further experiment deals with caspase-8 (Homo sapiens, UniProt Q14790). The experiment in a line: Colorimetric substrate hydrolysis by caspase-8. It is filed as biochemical. The following applies: relative to DEVD = 100%; caspase-8, pH 7.5.

The star is where a group is joined. pNA = O=[N+]([O-])c1ccc(N*)cc1

Chain of caspase-8 (Q14790 217-374 limits assumed): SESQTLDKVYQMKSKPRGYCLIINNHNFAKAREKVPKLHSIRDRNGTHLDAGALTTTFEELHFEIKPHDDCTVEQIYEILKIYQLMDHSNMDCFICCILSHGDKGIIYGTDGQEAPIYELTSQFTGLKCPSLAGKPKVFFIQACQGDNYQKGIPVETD
Chain of caspase-8 (Q14790 385-479 limits assumed): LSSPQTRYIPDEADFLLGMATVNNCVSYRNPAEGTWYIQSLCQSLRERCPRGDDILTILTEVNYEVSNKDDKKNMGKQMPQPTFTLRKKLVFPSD

For the substance Ac-LDESD-aldehyde, the “covalent binding mode (active site cysteine with aldehyde)” value on caspase-7 [1] and on caspase-3 [2] was “forms a hemithioacetal bond with the aldehyde group of the inhibitor” throughout.
On to Ac-LDEVD-pNA, for which the “Relative kcat/Km (relative activity)” value was determined as 56% on caspase-7 [3]; 146% on caspase-3 [4]; 118% at caspase-6 (caspase-6, pH 7.25); 20% at caspase-8. On caspase-3 [4] (caspase-3, increase over DEVD), the “increased hydrolysis relative to DEVD” value came to 50%. Also, the kcat/Km on caspase-6 amounted to 0.068±0.01 min^−1μM^−1.
Regarding Ac-QDEVD-pNA, the “Relative kcat/Km (relative activity)” value is 67% at caspase-7 [3]; 85% on caspase-3 [4]; 148% at caspase-6 (caspase-6, pH 7.25); 18% at caspase-8. Moreover, the “activity of QDEVD compared with DEVD, in words” value on caspase-3 [4] (caspase-3) is “the activity was similar for the tetrapeptide DEVD and the pentapeptide QDEVD”. In addition, on caspase-6, the kcat/Km stood at 0.086±0.01 min^−1μM^−1. In addition, the “substrate preference, in words” value on caspase-6 (caspase-6, polar P5) was “preference for polar P5 in QDEVD”.
For the substance LEHD, the kcat/Km at caspase-6 was found to be 0.19 min^−1μM^−1. The “kcat/Km fold higher than DEVD” value at caspase-6 (LEHD versus DEVD, caspase-6, pH 7.25) is on record as 3 fold.
